CDK5 inh: inhibitors of human CDK5/p35 kinase. inhibition, % at 10 µM. Recombinant CDK5/p35, ADP-Glo luminescence, 60 min. hit rate 0.01% among 330,000;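 active = highest replicate inhibition of at least 50% and at least 75% of replicates reaching 50%; inconclusive = only one of the two criteria met; inactive = both criteria failed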;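 note: plate controls were DMSO neutral control for no effect and GW8510 at 10 µM for full effect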
Target sequence (Q00535 whole entry, looked up): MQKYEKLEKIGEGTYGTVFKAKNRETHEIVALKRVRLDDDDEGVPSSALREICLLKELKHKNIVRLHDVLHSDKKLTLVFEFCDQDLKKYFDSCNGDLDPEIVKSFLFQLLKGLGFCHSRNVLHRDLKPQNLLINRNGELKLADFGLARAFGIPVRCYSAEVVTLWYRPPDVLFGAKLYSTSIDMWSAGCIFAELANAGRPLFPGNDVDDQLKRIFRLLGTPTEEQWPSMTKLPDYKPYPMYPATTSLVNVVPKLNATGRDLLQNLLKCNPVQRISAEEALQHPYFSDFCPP
Target sequence (Q15078 whole entry, looked up): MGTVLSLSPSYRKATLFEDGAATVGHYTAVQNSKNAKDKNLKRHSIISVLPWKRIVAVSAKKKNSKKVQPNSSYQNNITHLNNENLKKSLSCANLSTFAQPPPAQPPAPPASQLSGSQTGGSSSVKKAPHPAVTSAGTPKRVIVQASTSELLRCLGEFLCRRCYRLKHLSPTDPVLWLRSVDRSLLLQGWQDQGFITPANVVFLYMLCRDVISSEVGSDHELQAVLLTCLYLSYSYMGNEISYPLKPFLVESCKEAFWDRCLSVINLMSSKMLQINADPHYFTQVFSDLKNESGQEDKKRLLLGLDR
N-glyco inh: N-linked glycosylation inhibition. D54 ERlucT glycosylation luciferase reporter, 24 h; percent of 100 nM tunicamycin response. reporter increase, % at 12.5 µM. hit rate 0.23% among 360,000;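 active = mean luciferase reporter signal, scaled so untreated is 0 and the glycosylation-blocking control 100, at or above a set limit in every replicate; inconclusive = mean reaches the limit but not every replicate does; inactive = mean below the limit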;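 note: luciferase carries N-glycosylation sites so blocking glycosylation raises the light; 0% = median of neutral control wells and 100% = median of 100 nM tunicamycin wells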
CAL PDZ FP-1: inhibitors of human CAL PDZ peptide binding; Q9HD26; purified CAL PDZ, TMR-peptide fluorescence polarization, 1 h; inhibition, % at 24.9 µM; hit rate 0.92% among 300,000;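 active = mean inhibition of at least 30% with at least half of replicates also reaching 30%; inconclusive = no clear call, values can overlap the other calls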;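 note: 0% = DMSO neutral control and 100% = excess unlabeled competitor peptide PRC23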
CAL PDZ FP-2: blocks peptide binding to human CAL PDZ domain. inhibition, % at 20 µM. purified CAL PDZ, TMR-peptide fluorescence polarization, 1 h. Q9HD26. AID 504414. hit rate 0.02% among 330,000;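 active = highest replicate inhibition of at least 40%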;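 note: plate controls were DMSO neutral control wells for no effect and unlabeled competitor peptide control wells for full effect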
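Material – purified CerCALP PDZ construct · Detection – FP readout, S and P plane fluorescence · Measure – percent inhibition from loss of millipolarization · Controls – unlabelled peptide for full inhibition, DMSO wells as neutral · Probe or stimulus – TMR-labelled reporter peptide T*-PRC34 bound in PDZ groove · Times – 1 h at RT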
Vif inh: blocks HIV Vif function. HEK293T cells, Vif self-association by quenched fluorescence, imaging, 24 h. hit rate 0.35% among 340,000. AID 602346. inhibition, % at 7.49 µM; in the data active = inhibition above about 50%, passing the limit was not always enough; inconclusive = no clear call, values can overlap the other calls; inactive = below about 31%
PvdQ inh: P. aeruginosa PvdQ acylase inhibition | purified PvdQ acylase, fluorescence plate reader | inhibition, % at 10 µM | hit rate 0.063% among 340,000; in the data active = inhibition above about 30%, passing the limit was not always enough; inconclusive = no clear call, values can overlap the other calls;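 note: 0% = vehicle neutral wells and 100% = reference inhibitor wells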
* hit, by the source's call; ? = inconclusive; · = not tested or not shown. The list is not random: actives were taken first. Their share in the collection is about 1.4%.

SMILES	CDK5 inh	N-glyco inh	CAL PDZ FP-1	CAL PDZ FP-2	Vif inh	PvdQ inh
CCCCC(CC)C(=O)NCCc1ccc(S(N)(=O)=O)cc1 (stereo unspecified)	3	1	·	0	-4	2
O=C(Nc1ccc(NC(=O)c2cccs2)c(Cl)c1)c1cccs1	1	-3	-4	-3	-22	9
COc1ccc2c(c1)[C@@H]1[C@H](CO2)[C@H](c2ccccc2)[C@]2(C)C(=O)NCC(=O)N12	2	-3	-2	-2	2	-9
O=C(NCCc1ccc(F)cc1)C(=O)NCC1CCCN1S(=O)(=O)c1cccs1 (stereo unspecified)	0	6	·	1	-2	-2
COc1ccccc1NC(=O)CNC(c1ccccc1)c1ccccc1	1	-2	33*	2	-2	-17
CCOc1ccc(CCNC(=O)CS(=O)(=O)Cc2nc(-c3ccc(OC)cc3)oc2C)cc1	1	2	1	-2	-1	2
Cc1nn(C(C)C(=O)NCCCN2CCCCCC2)c(=O)c2c1sc1ccccc12 (stereo unspecified)	1	0	3	-2	0	-14
COc1ccc(CSc2nnc(NC(C)=O)s2)cc1[N+](=O)[O-]	-10	3	-1	2	-1	-8
O=C(NCCc1c[nH]c2ccccc12)/C(=C\c1cccs1)NC(=O)c1ccccc1	1	0	-1	-1	-8	-6
Cc1cc(C)c(NC(=O)CSc2nc(=O)n(CCN3CCOCC3)c3c2CCCC3)c(C)c1	0	1	-10	-4	6	-11
CCNC(=O)c1ccccc1NC(=O)C1CC(=O)N(C(C)C)C1 (stereo unspecified)	1	1	62*	3	-3	-17
O=C(c1ccccc1)c1ccccc1C(=O)c1ccccc1	-2	-3	-6	·	-3	1
Cc1cccc(-c2nnn(Cc3nnc(NC(=O)c4ccccc4)s3)n2)c1	0	0	·	1	73*	5
CC(C)CCNC1c2ccccc2C(=O)N1Cc1ccccc1 (stereo unspecified)	1	-2	88*	·	-11	-15
N#C/C(=C\c1cccnc1)c1nc2ccccc2[nH]1	·	42*	·	·	-10	·
COc1ccc(NC(=O)COC(=O)Cc2c[nH]c3ccccc23)cc1Cl	-1	3	9	0	55*	-1
COc1ccc(NC(=O)COc2ccccc2Cc2ccccc2)cc1S(=O)(=O)N1CCOCC1	0	1	0	-1	-4	-9
CCCC(=O)Nc1ccc(NC(=O)c2ccccc2Cl)nc1	1	4	41*	·	5	-19
COc1cc(C(=O)NC(c2ccccc2)c2ccccc2)cc(OC)c1OC	2	3	51*	0	-2	-14
COc1ccc(OC)c(NC(=O)CSc2ccc(-c3cccnc3)nn2)c1	0	-1	-4	-1	2	-7
O=C(Nc1ccc(Cl)cc1)c1ccc(OCC2CCCO2)cc1 (stereo unspecified)	2	0	34*	0	·	-11
N#Cc1ccccc1S(=O)(=O)N1CCN(C(=O)C2CC(=O)N(c3ccc4c(c3)OCCO4)C2)CC1 (stereo unspecified)	1	1	-5	-1	10	3
Cc1ccc(C)c(OCC(O)CN2CCN(CCN3C(=O)c4cccc5cccc(c45)C3=O)CC2)c1 (stereo unspecified)	0	57*	-1	-2	-2	1
COC(=O)c1cc(-c2ccc(Br)cc2)on1	0	1	-8	0	5	92*
Oc1ccc(-c2nc(-c3ccc(O)c(O)c3)cs2)cc1	29	12	-2	-2	64*	-10
SMILES	CDK5 inh	N-glyco inh	CAL PDZ FP-1	CAL PDZ FP-2	Vif inh	PvdQ inh
COc1ccc(NC(C)=O)cc1S(=O)(=O)N1CC=C(c2ccccc2)CC1	1	-2	-2	0	4	-15
CS(=O)(=O)c1ccc(Sc2nc3ccccc3s2)c([N+](=O)[O-])c1	0	40*	2	0	-6	-8
COc1ccc(N2CCc3c(C)nc4c(OC)cccc4c32)cc1	-1	35*	-2	-2	10	25
CCn1c(SCC(=O)Nc2cc(C)on2)nnc1-c1ccc(C)cc1	0	1	-8	-2	3	-7
Cc1ccc2c(c1)c1ccc3c(c1n2C)C(=O)C=CC3=O	2	31*	-1	1	3	-17
O=C(c1ccccc1)C1OC1C(=O)c1ccccc1 (stereo unspecified)	1	-8	-6	-1	73*	-13
Cc1ccc(NC(=O)COc2ccccc2C(=O)NCCc2ccccc2)cc1	-2	-1	72*	3	-10	-8
Cc1ccc(-c2nn3c(C)nnc3c3ccccc23)cc1S(=O)(=O)NCCN1CCOCC1	0	11	·	-3	12	-7
COC(=O)c1ccc2c(c1)C(=O)/C(=C/c1ccc(C)cc1)O2	0	4	-2	0	-6	-10
O=S(=O)(NCc1ccc(Cl)cc1Cl)c1ccc(N2CCOCC2)nc1	2	-2	36*	-1	6	-10
CCCCCCSc1ccc([C@@H]2[C@H]3C(=O)N(CC)C(=O)[C@H]3[C@]3(C(=O)OC)CCCN23)cc1	0	0	-1	0	-3	-2
COC(=O)[C@H](Cc1ccccc1)NC(=O)Cn1ccc(NC(=O)OCc2ccccc2)nc1=O	0	-1	-8	0	1	-15
CC(=O)Nc1ccc(NC(=O)CCc2nc3sc4c(c3c(=O)[nH]2)CCCC4)cc1	-2	1	0	0	1	-13
Cc1nc(NC(=O)C(C)Oc2cccc(Cl)c2)sc1C(=O)N(C)C (stereo unspecified)	-2	-2	-5	-4	52*	-7
CC(Oc1cccc(Cl)c1)C(=O)Nc1ccncc1 (stereo unspecified)	0	0	-3	-2	-5	4
CC1CN(CCCCOc2ccc3ccccc3c2)CC(C)O1 (stereo unspecified)	2	-1	0	0	7	-24
CC(=O)c1cccc(NC(=S)Nc2cccc3ccccc23)c1	3	2	-5	-2	7	-14
Cc1cc(C)c2c(c1)/C(=N/NC(=O)c1cc(C)oc1C)CCC2	-1	2	-5	0	9	-4
NC(=O)c1c(NC(=O)C2COc3ccccc3O2)sc2c1CCN(Cc1ccccc1)C2 (stereo unspecified)	-2	1	3	1	110*	-2
COc1ccc(N=C2NC(=O)S/C2=C\c2ccc(N(C)C)cc2)cc1	1	0	2	1	104*	7
CCc1ccc(CNC(=O)Cc2ccc(NC(=O)C3=C(C)OCCS3)cc2)cc1	1	31*	-2	-2	3	-10
CNc1ccc(Br)cc(C(=O)/C=C/c2cccc(Cl)c2Cl)c1=O	-2	-7	2	-3	-3	-12
Cc1nn2c(-c3ccc(F)cc3)ccnc2c1Cl	1	1	61*	1	-8	-5

Compound activity from PubChem BioAssay.
